According to ChEMBL document CHEMBL3763015 (Bioorg Med Chem, 2016):
Active and inactive are the calls of the source. No cut-off for these calls is given here.

Key:
Cathepsin B (Bos taurus) [1] = biological target: Cathepsin B (Bos taurus) (UniProt P07688); test: Inhibition of bovine spleen cathepsin B using Z-Arg-Arg-MCA as substrate at 1 mM incubated for 10 mins
In short: (§1)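 10 mU enzyme preincubated 10 min at 40 °C in 50 mM MES pH 6.0 with 2 mM DTT and 0.1% Brij-35. Z-Arg-Arg-MCA and inhibitor in DMSO were then added and incubated 10 min at 40 °C. Reaction stopped with sodium monochloroacetate/acetate buffer, pH 4.3. Screening was at 1.0 mM inhibitor; IC50 runs used 1 nM to 1 mM.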

HeLa = test: Cytotoxicity against human HeLa cells assessed as cell death at 200 uM by […]; type: cell-based
In short: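 HeLa cells were grown in DMEM with 5% FBS and 1% penicillin–streptomycin. 100 μl of 5000 cells/ml was seeded and held 24 h at 37 °C, 5% CO2. Compound at 200 μM, with rotenone control, was added for 24 h. WST-8/1-methoxy PMS was added for 2 h, and absorbance read at 450 nm against 630 nm. Result reported as cell death ratio.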

Cathepsin B = Cathepsin B (Bos taurus, UniProt P07688); test: Inhibition of bovine spleen cathepsin B using Z-Arg-Arg-MCA as substrate incubated for 10 mins; in short: as §1
Cathepsin B (Bos taurus) [2] = biological target: Cathepsin B (Bos taurus) (UniProt P07688); test: Competitive inhibition of bovine spleen cathepsin B using Z-Arg-Arg-MCA as substrate incubated for 10 mins by Lineweaver-Burk plot

| Structure (SMILES) | inhibition (Cathepsin B (Bos taurus) [1]) | Activity (HeLa) | IC50 (Cathepsin B) | inhibition (Cathepsin B (Bos taurus) [2]) |
| --- | --- | --- | --- | --- |
| O=C(/C=C/c1ccccc1)N[C@@H](COC(=O)c1ccccc1)C(=O)NC1CCCCC1 | 34% | < 20% | – | – |
| COc1cc(/C=C/C(=O)N[C@H](COC(=O)c2ccccc2)C(=O)NC2CCCCC2)cc(OC)c1OC | 70% | – | 500 µM | – |
| COc1cc(/C=C/C(=O)N[C@@H](COC(=O)c2ccccc2)C(=O)NC2CCCCC2)cc(OC)c1OC | 21% | < 20% | – | – |
| COc1cc(/C=C/C(=O)N[C@@H](COC(=O)c2ccccc2)C(=O)NC2CCCCC2)cc(OC)c1 | inactive | < 20% | – | – |
| COc1cccc(/C=C/C(=O)N[C@H](COC(=O)c2ccccc2)C(=O)NC2CCCCC2)c1 | 44% | – | – | – |
| COc1cccc(/C=C/C(=O)N[C@@H](COC(=O)c2ccccc2)C(=O)NC2CCCCC2)c1 | 36% | < 20% | – | – |
| COc1ccccc1/C=C/C(=O)N[C@@H](COC(=O)c1ccccc1)C(=O)NC1CCCCC1 | 67% | – | 170 µM | Active |
| O=C(/C=C/c1ccc(OC(=O)c2ccccc2)cc1)N[C@@H](COC(=O)c1ccccc1)C(=O)NC1CCCCC1 | 35% | < 20% | – | – |
| O=C(/C=C/c1ccccc1)N[C@H](COC(=O)c1ccccc1)C(=O)NC1CCCCC1 | inactive | – | – | – |
| O=C(/C=C/c1ccc(OC(=O)c2ccccc2)cc1)N[C@H](COC(=O)c1ccccc1)C(=O)NC1CCCCC1 | 19% | – | – | – |
| O=C(/C=C/c1ccccc1)N[C@@H](COC(=O)CCc1ccccc1)C(=O)NC1CCCCC1 | 82% | – | – | – |
| COc1ccc(/C=C/C(=O)N[C@@H](COC(=O)c2ccccc2)C(=O)NC2CCCCC2)cc1OC | 88% | – | – | – |
| COc1cc(/C=C/C(=O)N[C@H](COC(=O)c2ccccc2)C(=O)NC2CCCCC2)cc(OC)c1 | 22% | – | – | – |
